How the values were obtained:
[1] = Cytotoxicity against imatinib and dasatinib-resistant mouse DA1-3b/M2 cells after 72 hrs by MTT assay; type: functional, cell-based
Outline: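 Cells seeded at 10^4/well and exposed to compound or DMSO vehicle for 72 h. MTT added for the final 4 h, absorbance read at 490 nm; triplicate, camptothecin as positive control. K562R, DA1-3b/M2 and bone marrow cells (three healthy donors) grown in RPMI 1640 + 1% glutamine, 1% penicillin/streptomycin, 10% FCS. EML-C1 cultured per ATCC instructions.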

[2] = system: Pneumocystis carinii; assay: Antifungal activity against Pneumocystis carinii after 4 days by RAL-555 staining based microscopy; type: functional, organism-based; settings: 96 h
Outline: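 Pneumocystis carinii came from the lungs of athymic Lou nu/nu rats that were dexamethasone-immunosuppressed and infected. Broth microdilution in DMEM + 10% FCS, 1.0 × 10^6 organisms/mL, final drug 1.1 × 10^-5 to 212.3 µM diluted from DMSO stocks. Incubated 4 days at 37 °C, 5% CO2, with a drug-free control. Smears stained with RAL-555 and counted microscopically; triplicate. Hill (Emax sigmoid) model used.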

Compound	IC50 [1] [nM]	IC50 [2] [nM]
CC[C@@]1(O)C(=O)OCc2c1cc1n(c2=O)Cc2cc3ccccc3nc2-1 [CAMPTOTHECIN]	30	
N=C(N)c1ccc(OCCCCCOc2ccc(C(=N)N)cc2)cc1 [PENTAMIDINE]		84

Reference: ChEMBL document CHEMBL1177751, “Antifungal and cytotoxic activity of withanolides from Acnistus arborescens” (J Nat Prod, 2010)
